MT1-MMP act inh – MT1-MMP (human) activation inhibition; P50281; HT1080 RFP-PRO-GFP cells, GFP/RFP ratio fluorescence, overnight; percent of plate control window, DMSO zero; GFP/RFP ratio change, % at 20 µM; 360,000 tested, 0.061% active; AID 651647;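 active means GFP/RFP ratio change of at least 30% with cell ATP level not reduced by more than half and red fluorescence within 50% of control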
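Material – HT1080 RFP-PRO-GFP cells · Control set – DMSO wells and RFP-L50D-GFP cells · Incubation – overnight cell settling, then overnight compound exposure, 37 °C, 5% CO2 · Compound dosing – single-point 20 µM compound, 1% DMSO · Read-out – GFP/RFP fluorescence ratio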
Tn7 DDE FP – DD(E)-Tn7 binding inhibition, primary FP screen; FP displacement of FITC-Tn7 peptide from fibrin DD(E); 0% = median of compound wells per plate; inhibition, % at 8.3 µM; 370,000 tested, 0.13% active; AID 720508;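 active means inhibition above the mean of compounds falling within the control limits plus 3 SD of them, cut at about 14% in these data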;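 further: 0% = plate median of compound wells and 100% = 10 µM Aha-Tn7 peptide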
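Assay system: Human fibrin DD(E) protein | Medium: Tris buffer with calcium and detergent, pH 7.8 | Reagent: 0.1 µM fluorescent Tn7 | Compound dosing: Single point at 8.3 µM | Times: 10 min preincubation, 3 h with tracer, room temperature | Detection: Fluorescence polarization of the labelled Tn7 tracer | Controls: Aha-Tn7 high control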
ADAM17 inh – inhibitors of human ADAM17. P78536. recombinant ADAM17, EDANS/DABCYL FRET peptide cleavage. inhibition, % at 6.95 µM. 370,000 tested, 0.83% active. AID 720648;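 active means inhibition above the mean of compounds lying between control limits plus 3 SD, set per campaign, cut at about 8.5% in these data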;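 further: 0% = DMSO-only wells as the low control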
DDE Tn6 FP inh – DD(E)-Tn6 binding inhibition, primary FP screen; Fibrin DD(E) TRITC-Tn6 fluorescence polarization displacement; inhibition, % at 8.3 µM; 370,000 tested, 0.21% active; AID 720509;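 active means inhibition above a per-campaign cutoff: mean of compounds within control limits plus 3 SD, cut at about 15% in these data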;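 further: 0% = median of all compound wells on the plate and 100% = blocking peptide control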
ADAM10 inh – inhibits human ADAM10 | O14672 | recombinant ADAM10, EDANS/DABCYL FRET peptide cleavage, 3 h | inhibition, % at 7 µM | 370,000 tested, 0.62% active;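 active means inhibition above a per-campaign cutoff equal to the mean of compounds falling between control-based bounds plus 3 SD, cut at about 20% in these data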;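 further: 0% = DMSO wells while the 100% control is not disclosed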
Target sequence (O14672 214-748 limits assumed): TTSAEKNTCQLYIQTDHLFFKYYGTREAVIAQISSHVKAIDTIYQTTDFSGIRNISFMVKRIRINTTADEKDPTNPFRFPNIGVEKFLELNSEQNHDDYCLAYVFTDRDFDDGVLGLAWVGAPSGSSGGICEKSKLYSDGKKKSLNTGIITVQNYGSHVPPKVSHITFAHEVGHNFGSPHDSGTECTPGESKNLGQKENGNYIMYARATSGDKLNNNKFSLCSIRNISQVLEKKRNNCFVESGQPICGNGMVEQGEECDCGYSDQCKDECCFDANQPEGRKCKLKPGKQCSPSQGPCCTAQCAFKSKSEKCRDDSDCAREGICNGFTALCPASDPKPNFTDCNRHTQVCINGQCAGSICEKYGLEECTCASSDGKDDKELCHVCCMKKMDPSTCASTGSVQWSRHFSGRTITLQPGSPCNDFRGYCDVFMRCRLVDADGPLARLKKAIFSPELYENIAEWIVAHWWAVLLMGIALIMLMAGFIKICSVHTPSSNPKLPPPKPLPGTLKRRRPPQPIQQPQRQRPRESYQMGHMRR
ADAM10 confirm – confirmation of inhibitors of human ADAM10; shares compounds with ADAM10 inh; ADAM10 QFRET peptide cleavage, EDANS fluorescence; inhibition, % at 6.95 µM; 2,100 tested, 1% active; AID 743208;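 active means inhibition above about 20% chosen separately for each screening run, limit read from the data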;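 further: 0% = DMSO wells and 100% = marimastat wells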
ADAM17 ctr – ADAM17 inhibition, counter-screen for ADAM10 exosite hits; shares compounds with ADAM10 inh; ADAM17 QFRET peptide cleavage, EDANS fluorescence; inhibition, % at 6.95 µM; 2,100 tested, 0.5% active; AID 743214;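 active means mean triplicate inhibition above the solvent-only control wells' mean plus 3 SD, cut at about 12% in these data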;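 further: 0% = DMSO wells and 100% = marimastat wells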
ADAM10 counter – inhibits human ADAM10 in ADAM17 exosite counter-screen | 2,900 tested, 47% active | inhibition, % at 6.95 µM | shares compounds with ADAM17 inh | recombinant ADAM10, EDANS/DABCYL FRET peptide cleavage, 3 h;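 active means mean inhibition over the triplicate runs exceeds the activity threshold set in the earlier primary screen, cut at about 20% in these data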;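 further: 0% = DMSO wells and 100% = marimastat wells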
ADAM17 confirm – human ADAM17 inhibition, confirmation; AID 743257; 2,900 tested, 65% active; inhibition, % at 6.95 µM; shares compounds with ADAM17 inh; recombinant ADAM17, EDANS/DABCYL QFRET peptide cleavage;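 active means mean inhibition across replicates above the hit cutoff set in the primary screen, cut at about 8.5% in these data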;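 further: 0% = DMSO wells and 100% = marimastat wells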
* hit, by the source's call; . = no result shown. Most compounds without a hit are left out; they make up all but 1.6% or so of the library.

SMILES	MT1-MMP act inh	Tn7 DDE FP	ADAM17 inh	DDE Tn6 FP inh	ADAM10 inh	ADAM10 confirm	ADAM17 ctr	ADAM10 counter	ADAM17 confirm
CCN(CC)c1ccc(N=Cc2ccc([N+](=O)[O-])o2)cc1	6	-2	7	-10	12	.	.	.	.
C[C@H]1[C@@H](NC(=O)/C=C/c2ccccc2)CC[C@@]23CCCN2C(=O)CCC[C@@H]13	.	4	-3	8	1	.	.	.	.
Cc1ccc(NC2(C#N)CCCC2)cc1	-3	-1	-4	1	-30	.	.	.	.
COC(=O)C1=CC[C@@H](NC(=O)OC(C)(C)C)[C@H](O)[C@H]1O[Si](C)(C)C(C)(C)C	.	-6	9.9*	-7	22*	1	0	5	4
O=C(NCCCc1ccccc1)[C@H](Cc1c[nH]c2ccccc12)NC1(C(=O)NCCc2c[nH]c3ccccc23)CCC1	.	-4	16*	5	31*	10	3	30*	14*
O=S(=O)(Nc1cccc(-c2ccc(N3CCCCCC3)nn2)c1)c1ccc(C(F)(F)F)cc1	7	7	7	-11	24*	6	3	.	.
O=C(OCCC1Oc2cccnc2NC1=O)c1ccc(F)cc1 (configuration not stated)	1	1	-1	-4	-5	.	.	.	.
Cc1cc(C)cc(-c2c(C(=O)c3ccccc3)[nH]c(N)c2C(=O)NCCc2c[nH]c3ccccc23)c1	.	-6	4	-1	4	.	.	.	.
Cc1ccc(NC(=O)c2cccs2)cc1S(=O)(=O)Nc1cccc(Cl)c1	1	-14	20*	-13	37*	2	2	11	6
COC(=O)[C@]12C[C@H](CC(=O)NCc3ccc(OC)c(OC)c3)C(=O)N(Cc3cccc4ccccc34)C1=C[C@H](C1CCCC1)O[C@@H]2C	.	-12	8	1	24*	8	3	.	.
Cc1ccc(-c2[nH]c3ccccc3c2SCCNC(=O)c2ccc(S(=O)(=O)N3CCOCC3)cc2)cc1	1	-2	11*	2	24*	7	2	27*	16*
CC(C)C[C@H](NC1(C(=O)NCCc2c[nH]c3ccccc23)CCN(C)CC1)C(=O)NCCCc1ccccc1	.	6	-3	5	-3	.	.	.	.
C[C@@H]1CCCCO[C@H](CN(C)Cc2ccc(Cl)c(Cl)c2)[C@H](C)CN([C@@H](C)CO)C(=O)c2cc(NC(=O)Nc3ccc(F)cc3)ccc2O1	4	8	2	6	7	.	.	.	.
CC(C)(C)OC(=O)N1CCC(N[C@@H](Cc2c[nH]c3ccccc23)C(=O)NCCc2c[nH]c3ccccc23)(C(=O)NC2CCCCC2)CC1	.	6	9.2*	-7	26*	9	2	29*	15*
COc1ccc(-n2c(SCC(=O)Nc3ccc(S(=O)(=O)Nc4nccs4)cc3)nnc2-c2cccs2)cc1	.	3	1	-4	1	.	.	.	.
FC(F)(F)c1cccc(NC(=S)NCC2COc3ccccc3O2)c1 (configuration not stated)	2	1	9.2*	-2	28*	10	3	44*	18*
CCOC(=O)[C@]12CCCC=C1N(Cc1cccc3ccccc13)C(=O)[C@H](CC(=O)NCc1cccs1)C2	-3	7	10*	6	27*	4	2	26*	16*
Cc1ccc(-c2csc(NC(=O)COc3ccc(N(C)S(=O)(=O)c4ccc(C)cc4)cc3)n2)cc1	-13	5	-1	4	0	.	.	.	.
Cc1cc(C)c2nc(N(CCCN(C)C)C(=O)C3=COCCO3)sc2c1	-4	-4	-6	4	-3	.	.	.	.
Cn1c(Cc2cccs2)nnc1SCC(=O)Nc1ccc2c(c1)OCCO2	.	-4	1	-1	-2	.	.	.	.
CCCCC[C@@H](C)N1C[C@H](COCc2ccccc2)Oc2cc(N3CCC[C@@H]3CO)ccc2S1(=O)=O	-9	9	8.7*	-4	21*	7	2	18	10*
CSC(=Cc1ccc(C(=O)c2ccc(C)cc2)n1C)S(C)=O (configuration not stated)	.	5	0	-8	3	.	.	.	.
Nc1[nH]c(C(=O)c2ccccc2)c(-c2cccc(C(F)(F)F)c2)c1C(=O)NCCc1c[nH]c2ccccc12	.	4	9.0*	-11	24*	12	3	27*	14*
Cc1ccccc1NC(=S)NCCC(c1ccccc1)c1ccccc1	1	-5	16*	-3	37*	7	3	8	7
O=C(Nc1ccc(C(O)(C(F)(F)F)C(F)(F)F)cc1)c1ccc(Cl)c([N+](=O)[O-])c1	6	-11	16*	0	34*	4	2	49*	22*
SMILES	MT1-MMP act inh	Tn7 DDE FP	ADAM17 inh	DDE Tn6 FP inh	ADAM10 inh	ADAM10 confirm	ADAM17 ctr	ADAM10 counter	ADAM17 confirm
O=S1(=O)c2cc(Cl)ccc2N2CCC[C@@H]2CN1Cc1ccc(Cl)c(Cl)c1	.	8	-4	2	-10	.	.	.	.
C[C@H](NC(=O)c1nc[nH]c1C(=O)N[C@@H](Cc1ccccc1)C(=O)OCc1ccccc1)C(=O)OC(C)(C)C	-1	-2	11*	-5	24*	10	3	26*	14*
O=C(NCc1cccs1)C1CCN(S(=O)(=O)c2cccc3ccccc23)CC1	.	7	0	3	-5	.	.	.	.
O=C(C1CCC1)N1CCc2cc(S(=O)(=O)C3CCN(Cc4ccc(F)cc4)CC3)ccc21	.	0	-3	8	0	.	.	.	.
O=C1C(=O)N(Cc2ccc(-c3ccccc3)cc2)c2ccc(OC(F)(F)F)cc21	.	-1	2	5	15	.	.	.	.
CC(=O)c1ccc(N2CCC(c3cc(-c4ccc(Cl)cc4Cl)n[nH]3)CC2)c([N+](=O)[O-])c1	-12	-6	13*	-5	20*	13	4	44*	21*
